Test results from ChEMBL document CHEMBL4513216, “Probing the Open Global Health Chemical Diversity Library for Multistage-Active Starting Points for Next-Generation Antimalarials” (ACS Infect Dis, 2020).

experiment: Toxicity liver stage against HepG2, at 10uM; format: cell-based; design: test concentration 10 uM, cell line HepG2-A16-CD81EGFP; conditions: human, HepG2-A16-CD81EGFP cells; read-out: INHIBITION
Outline: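 Uninfected HepG2-A16-CD81EGFP cells, 3 × 10^3 per well, 1536-well, plated on prespotted compound at 10 μM final, parasite-free screening media added to match infected plates; puromycin 10 μM positive, DMSO 0.5% negative; run in parallel with 48 h PbLuc assay at 37 °C, 5% CO2; viability by CellTiter-Glo luminescence, normalized to controls.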

| SMILES | cytotoxicity at 10 µM |
| --- | --- |
| O=c1[nH]c(NCCO)nc2c1C1(CCCC1)Cc1ccccc1-2 | 8.13% |
| Cc1n[nH]c2c1C(c1ccc(Br)cc1)SCC(=O)N2 (stereo not given) | 6.5% |
| Cc1nn2c(-c3snnc3C)nnc2s1 | -4.19% |
| O=C(NC1CCCc2c1[nH]c1ccc(F)cc21)c1n[nH]c2c1CCC2 (stereo not given) | 51.7% |
| Cc1noc(CNC(=O)C2CSCCC(=O)N2)n1 (stereo not given) | 2.42% |
| Cc1cnc2n(c1=O)CC(C(=O)Nc1ccon1)CS2 (stereo not given) | 0.595% |
| CS(=O)(=O)N1C[C@H](C(=O)Nc2cnccn2)C[C@H]2OCC[C@H]21 | 10.7% |
| CCS(=O)(=O)N1CCCC2(CCCN2C(=O)c2cn(C)cn2)C1 (stereo not given) | 8.16% |
| CN1C(=O)CC[C@@H]2[C@H]1CCN2S(=O)(=O)Cc1ccccc1 | -5.73% |
| CC(C)NC(=O)c1cc2c([nH]c1=O)CC(c1cccs1)CC2=O (stereo not given) | -3.01% |
| CC(C)OCCCNC(=O)CN(c1ccc(F)c(F)c1)S(C)(=O)=O | 9.96% |
| CC(C)Nc1nc(N2CCCC2)nc2c1CN(C(C)C)CC2 | 2.06% |
| Cc1nn(C)c2c(NCCCn3cccn3)nc(C(C)C)nc12 | 6.67% |
| Cc1nn(C)c(C)c1C(=O)NN1CCOCC1 | 7.83% |
| COc1ccc(C(=O)Nc2c(C(=O)N(C)C)nn(C)c2C)cc1 | 6.03% |
| Oc1nc(N2CCCC2)nc2c1CCN(Cc1ccsc1)CC2 | -12% |
| Cc1noc(C)c1-c1ccc(C2CCCN2C(=O)c2ccncn2)nc1 (stereo not given) | -4.45% |
| Cc1nc(N)sc1C(=O)N1Cc2ccccc2OC2(CCOCC2)C1 | -24.6% |
| COCc1cc(O)nc(C2CCCN(Cc3ccc(OC)cc3)C2)n1 (stereo not given) | -1.25% |
| Cc1cc(C)cc(-c2ccc(CC3(C(=O)O)CCOCC3)cc2)c1 | 4.81% |
| N#CCCN(Cc1ccccn1)C(=O)c1cccc(CN2CCCC2)c1 | 4.93% |
| Cc1noc(C)c1CN(C)C(=O)c1nc(N2CCCC2)ncc1Cl | -41.6% |
| CN(C)C(CNC(=O)CCNC(=O)OCC(F)(F)F)c1ccsc1 (stereo not given) | -45.2% |
| CCOc1ccc(Br)cc1S(=O)(=O)N(CC)Cc1ccc(N(C)C)cc1 | 14.1% |
| Cc1nn(C)c(C)c1C1COCCN1C(=O)CC(C)(C)C (stereo not given) | -5.07% |
| CCSCc1cccc(NCc2cccnc2)c1 | -1.32% |
| CCC(=O)Nc1ncn(Cc2cccnc2)n1 | -11.3% |

| SMILES | cytotoxicity at 10 µM |
| --- | --- |
| Cc1cnc(CN2CCC(N(C)Cc3nnc(C)n3C)C2)cn1 (stereo not given) | -10.7% |
| O=C(C1SCCc2sccc21)N1CCCCC1 (stereo not given) | 9.78% |
| CC(C)C1CN(C(=O)c2ccccc2)CCS1 (stereo not given) | 1.62% |
| CC(C)c1cccc(S(=O)(=O)NCCCN2CCC(O)CC2)c1 | 12.9% |
| Cc1csc(N2CCN(Cc3cccnc3)CC2C)n1 (stereo not given) | 11.2% |
| CCC(CNC1CCN(C(C)=O)CC1)Oc1cccc(C)c1 (stereo not given) | 6.42% |
| CC(NCc1cnc(C2CCC2)s1)c1ccc(-n2cncn2)cc1 (stereo not given) | 1.44% |
| O=C(COc1ccccc1)N(Cc1ccncc1)C1CC1 | -46.1% |
| CCOc1cccc(CNC(=O)CN2CCC3(CCOC3)C2)c1 (stereo not given) | -42.1% |
| CCOCCN1CCCC1CS(N)(=O)=O (stereo not given) | 14.3% |
| CCOCC(=O)Nc1ncn(Cc2cccc(Br)c2)n1 | -5.53% |
| COCCN1CC[C@]2(CN(C(=O)c3ccc[nH]3)C[C@H]2C)C1=O | 2.53% |
| Cc1csc(NC(=O)[C@@H]2C[C@H]3[C@H](CCN3S(C)(=O)=O)O2)n1 | 1.64% |
| O=C(CC(F)(F)F)N1C[C@H]2CCN[C@H]2C1 | 2.95% |
| COCc1cnc2n1CCN(C(=O)c1cc3ccccc3o1)C2C (stereo not given) | -105% |
| CN(C)CC(=O)N1CCC2(CC1)COCCN(Cc1ccncc1)C2 | -80.8% |
| Cc1[nH]c2ccccc2c1-c1ccnc(NCCN2CCOCC2)n1 | 7.12% |
| Cc1n[nH]c(C)c1Sc1ccccc1NC(=O)N1CCN(C)CC1 | -12.9% |
| Cc1ncc(CC(=O)N2CCCCC2CCN2CCCC2)c(=O)[nH]1 (stereo not given) | -9.2% |
| Cc1nc(CN2CCCC(CCc3cccc(C(F)(F)F)c3)C2)co1 (stereo not given) | -0.0825% |
| Cc1cc(-n2cccn2)ccc1CN1CCOCC(CN(C)C)C1 (stereo not given) | -38.2% |
| Cn1ncc2c(NC3CCSC3)nc(-c3ccncc3)nc21 (stereo not given) | 21.6% |
| CCn1cc(CN2CCC(NS(C)(=O)=O)CC2)cc1C#N | -4.18% |
| OCCC1CN(c2ncnc3[nH]cnc23)CCN1Cc1ccccc1 (stereo not given) | 11.9% |
| CCc1nnc(CNC2CCN(c3ncnc4c(C)csc34)CC2)s1 | 10.5% |
| Cc1ncc2c(c1CNC(=O)C1(c3ccc(F)cc3)CC1)CCNC2 | -46.6% |
| CCc1ccc(CN2CCN(c3ccc(C#N)cc3)C(=O)C2)nc1 | -1.32% |

| SMILES | cytotoxicity at 10 µM |
| --- | --- |
| O=C(c1ccc(=O)[nH]c1)N1CCc2c(nc(-c3cccnc3)[nH]c2=O)C1 | 9.84% |
| Cc1nn2c(N3CCC(C(N)=O)CC3)cc(-c3ccccc3)nc2c1C | -2.83% |
| CCOC(=O)C1(CCOC)CCCN(Cc2nccn2CC)C1 (stereo not given) | 10.8% |
| CNC(=O)c1cn2cc(-c3ccccc3Cl)n(CC=C(C)C)c(=O)c2n1 | -7.05% |
| CCN(CCn1cccn1)Cc1nc(-c2ccc(F)cc2)oc1C | 1.07% |
| CC(C)NC(=O)c1nc(Cn2c(C(F)F)nc3ccccc32)no1 | 9.34% |
| CCC[C@H]1CN(Cc2cc(C#N)n(C)c2C)C[C@@H]1NS(=O)(=O)CC | -153% |
| Cc1ccc(C)c(NC(=O)c2coc(C)n2)c1 | -5.97% |
| N#Cc1cccc(C(=O)N2CCN(c3ncccn3)CC2)c1 | -0.0581% |
| O=C(CCCn1cncn1)NC1CCc2nccn2C1 (stereo not given) | 2.03% |
| CC(C)CCc1nc(CNCC2CCCN2c2cccnn2)cs1 (stereo not given) | -10.7% |
| Cc1cc(S(=O)(=O)N2CCc3ccc(F)cc32)cc(C(=O)O)c1C | 3.2% |
| CCn1cnnc1CNC(=O)N1CCC(C(=O)NC)CC1 | 2.65% |
| CN(Cc1cccs1)C(=O)CS(=O)(=O)Cc1ccc(Cl)c(Cl)c1 | 0.866% |
| O[C@@]1(c2ccccn2)CC[C@H]2CN(Cc3cccc(Cl)c3Cl)C[C@H]21 | 0.256% |
| Cc1ccc([C@]2(O)CC[C@H]3CN(Cc4cccc(Cl)c4Cl)C[C@H]32)nc1 | 9.42% |
| Cc1ccc(N2C[C@H]3CCC[C@@H](CN4CCOCC4)[C@H]3C2)nn1 | 10.7% |
| Clc1ccc(COCC2CCN(Cc3ccccn3)CC2)cc1 | 4.94% |
| O=C(NC1CC1)N1CCc2ccc(=O)n(CCN3CCCC3)c2CC1 | -0.603% |
| Cc1nnc(N2CC[C@H]3C[C@@H](C(=O)NC4CCCC4)O[C@H]3C2)s1 | 6.69% |
| c1cncc(COCc2n[nH]c3c2CN(Cc2ccco2)C3)c1 | 9.01% |
| CCC1=N[C@@]2(CC[C@@H]3CN(Cc4ccc(F)cc4)C[C@@H]32)C(=O)N1C | -106% |
| Cc1ccc(CN2CC[C@H]3OCC[C@@H](C(=O)N4CCCCO4)[C@@H]3C2)o1 | 3.54% |
| CC(C)n1nc(CN2CCOCC2)c2c1CN(C(=O)c1ccno1)C2 | 2.62% |
| CC(=O)N1CCCC1c1nnn2cc(-c3ccncc3)ccc12 (stereo not given) | 7.28% |
| c1ccc(CN2CCCC3(CCN(CC4CCCO4)CC3)C2)nc1 (stereo not given) | -115% |
